Source: ChEMBL document CHEMBL3102812 (J Med Chem, 2013)
≈ marks a conversion by molar mass, not a printed value. Calls of active or inactive are those of the source. The rule behind the calls is not given here.

Test system: Mus musculus
Test: Toxicity in Swiss mouse assessed as weight loss at 50 mg/kg, po bid for 2.5 days
Type: organism-based
Parameters: dose 50 mg/kg, route oral
Conditions: in vivo, 60 h
Outline: (§1)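 Acute toxicity by stepwise cumulative oral dosing in two mice per compound: 25 and/or 50 mg/kg twice daily for 2.5 days to […]; animals observed for 1 week after the last dose for adverse effects and weight loss.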

Structure (SMILES) | Activity
O=C(C(c1ccc(Cl)cc1)c1cccnc1)N1CCN(c2ccc(C(F)(F)F)cc2)CC1 (racemic) | Non-toxic
O=C([C@@H](c1ccc(Cl)cc1)c1cccnc1)N1CCN(c2ccc(C(F)(F)F)cc2)CC1 | Non-toxic
FC(F)(F)c1ccc(N(c2cccnc2)C2CCN(c3ccc(C(F)(F)F)cn3)CC2)cc1 | Non-toxic

Test system: Mus musculus
Test: Toxicity in Swiss mouse assessed as weight loss at 25 mg/kg, po bid for 2.5 days
Type: organism-based
Parameters: dose 25 mg/kg, route oral
Conditions: in vivo, 60 h
Outline: as §1

Structure (SMILES) | Activity
O=C(C(c1ccc(Cl)cc1)c1cccnc1)N1CCN(c2ccc(C(F)(F)F)cc2)CC1 (racemic) | Non-toxic
O=C([C@@H](c1ccc(Cl)cc1)c1cccnc1)N1CCN(c2ccc(C(F)(F)F)cc2)CC1 | Non-toxic
FC(F)(F)c1ccc(N(c2cccnc2)C2CCN(c3ccc(C(F)(F)F)cn3)CC2)cc1 | Non-toxic

Test system: Mus musculus
Test: Toxicity in Swiss mouse at 20 mg/kg, po
Conditions: in vivo

Structure (SMILES) | Activity
O=C(C(c1ccc(Cl)cc1)c1cccnc1)N1CCN(c2ccc(C(F)(F)F)cc2)CC1 (racemic) | Non-toxic
O=C([C@@H](c1ccc(Cl)cc1)c1cccnc1)N1CCN(c2ccc(C(F)(F)F)cc2)CC1 | Non-toxic
FC(F)(F)c1ccc(N(c2cccnc2)C2CCN(c3ccc(C(F)(F)F)cn3)CC2)cc1 | Non-toxic

Test system: Trypanosoma cruzi
Test: Antitrypanosomal activity against Trypanosoma cruzi Tulahuen 6 infected in Swiss mouse at 5 mg/kg, po qd administered on day 8 post-infection for 20 days followed by 10 days non-treatment period followed by three cycles of immunosuppression measured on day 58 post-infection by PCR analysis
Type: functional, organism-based
Parameters: dose 5 mg/kg
Conditions: not given

Structure (SMILES) | Activity
O=C([C@@H](c1ccc(Cl)cc1)c1cccnc1)N1CCN(c2ccc(C(F)(F)F)cc2)CC1 | inactive

Test system: Trypanosoma cruzi
Test: Antitrypanosomal activity against Trypanosoma cruzi Tulahuen 6 infected in Swiss mouse at 20 mg/kg, po qd administered on day 8 post-infection for 20 days followed by 10 days non-treatment period followed by three cycles of immunosuppression measured on day 58 post-infection by PCR analysis
Type: functional, organism-based
Parameters: dose 20 mg/kg
Conditions: not given

Structure (SMILES) | Activity
O=C(C(c1ccc(Cl)cc1)c1cccnc1)N1CCN(c2ccc(C(F)(F)F)cc2)CC1 (racemic) | inactive
FC(F)(F)c1ccc(N(c2cccnc2)C2CCN(c3ccc(C(F)(F)F)cn3)CC2)cc1 | Active

Test system: Trypanosoma cruzi
Test: Antitrypanosomal activity against Trypanosoma cruzi Tulahuen 6 infected in Swiss mouse assessed as mouse survival at 10 mg/kg, po qd administered on day 8 post-infection for 20 days followed by 10 days non-treatment measured on day 37 post-infection by microscopic analysis
Type: functional, organism-based
Parameters: dose 10 mg/kg
Conditions: not given

Structure (SMILES) | Activity
O=C([C@@H](c1ccc(Cl)cc1)c1cccnc1)N1CCN(c2ccc(C(F)(F)F)cc2)CC1 | Active

Test system: Trypanosoma cruzi
Test: Antitrypanosomal activity against Trypanosoma cruzi Tulahuen 6 infected in Swiss mouse assessed as mouse survival at 10 mg/kg, po qd administered on day 8 post-infection for 20 days measured on day 28 post-infection by microscopic analysis
Type: functional, organism-based
Parameters: dose 10 mg/kg
Conditions: not given
Outline: (§2)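 Outbred female Swiss mice (~8 weeks) infected with mouse-passaged Tulahuen TcVI trypomastigotes; oral dosing once daily for 20 days from day 8 post-infection, suspension in 0.5% HPMC, 0.4% Tween 80, 0.5% benzyl alcohol, 5% DMSO in water; blood parasitemia by microscopy (LOD 20 000 parasites/mL); mice with recurring parasitemia euthanized; survival counted per starting group; 10-day untreated period days 28–37.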

Structure (SMILES) | Activity
O=C([C@@H](c1ccc(Cl)cc1)c1cccnc1)N1CCN(c2ccc(C(F)(F)F)cc2)CC1 | Active

Test system: Trypanosoma cruzi
Test: Antitrypanosomal activity against Trypanosoma cruzi Tulahuen 6 infected in Swiss mouse assessed as mouse survival at 5 mg/kg, po qd administered on day 8 post-infection for 20 days followed by 10 days non-treatment measured on day 37 post-infection by microscopic analysis
Type: functional, organism-based
Parameters: dose 5 mg/kg
Conditions: not given

Structure (SMILES) | Activity
O=C([C@@H](c1ccc(Cl)cc1)c1cccnc1)N1CCN(c2ccc(C(F)(F)F)cc2)CC1 | Active

Test system: Trypanosoma cruzi
Test: Antitrypanosomal activity against Trypanosoma cruzi Tulahuen 6 infected in Swiss mouse assessed as mouse survival at 5 mg/kg, po qd administered on day 8 post-infection for 20 days measured on day 28 post-infection by microscopic analysis
Type: functional, organism-based
Parameters: dose 5 mg/kg
Conditions: not given

Structure (SMILES) | Activity
O=C([C@@H](c1ccc(Cl)cc1)c1cccnc1)N1CCN(c2ccc(C(F)(F)F)cc2)CC1 | Active

Test system: Trypanosoma cruzi
Test: Antitrypanosomal activity against Trypanosoma cruzi Tulahuen 6 infected in Swiss mouse assessed as mouse survival at 20 mg/kg, po qd administered on day 8 post-infection for 20 days measured on day 28 post-infection by microscopic analysis
Type: functional, organism-based
Parameters: dose 20 mg/kg
Conditions: not given

Structure (SMILES) | Activity
O=C(C(c1ccc(Cl)cc1)c1cccnc1)N1CCN(c2ccc(C(F)(F)F)cc2)CC1 (racemic) | Active

Test system: Trypanosoma cruzi
Test: Antitrypanosomal activity against Trypanosoma cruzi Tulahuen 6 infected in Swiss mouse assessed as mouse survival at 10 mg/kg, po qd administered on day 8 post-infection measured on same day by microscopic analysis
Type: functional, organism-based
Parameters: dose 10 mg/kg
Conditions: not given

Structure (SMILES) | Activity
O=C([C@@H](c1ccc(Cl)cc1)c1cccnc1)N1CCN(c2ccc(C(F)(F)F)cc2)CC1 | Active

Test system: Trypanosoma cruzi
Test: Antitrypanosomal activity against Trypanosoma cruzi Tulahuen 6 infected in Swiss mouse assessed as mouse survival at 5 mg/kg, po qd administered on day 8 post-infection measured on same day by microscopic analysis
Type: functional, organism-based
Parameters: dose 5 mg/kg
Conditions: not given

Structure (SMILES) | Activity
O=C([C@@H](c1ccc(Cl)cc1)c1cccnc1)N1CCN(c2ccc(C(F)(F)F)cc2)CC1 | Active

Test system: Trypanosoma cruzi
Test: Antitrypanosomal activity against Trypanosoma cruzi Tulahuen 6 infected in Swiss mouse assessed as mouse survival at 20 mg/kg, po qd administered on day 8 post-infection measured on same day by microscopic analysis
Type: functional, organism-based
Parameters: dose 20 mg/kg
Conditions: not given

Structure (SMILES) | Activity
O=C(C(c1ccc(Cl)cc1)c1cccnc1)N1CCN(c2ccc(C(F)(F)F)cc2)CC1 (racemic) | Active
FC(F)(F)c1ccc(N(c2cccnc2)C2CCN(c3ccc(C(F)(F)F)cn3)CC2)cc1 | Active

Test system: Mus musculus
Test: Oral bioavailability in Swiss mouse at 20 mg/kg by LC/MS analysis
Type: ADME, organism-based
Conditions: in vivo

Structure (SMILES) | F
O=C([C@@H](c1ccc(Cl)cc1)c1cccnc1)N1CCN(c2ccc(C(F)(F)F)cc2)CC1 | 64%
FC(F)(F)c1ccc(N(c2cccnc2)C2CCN(c3ccc(C(F)(F)F)cn3)CC2)cc1 | 95%

Test system: not listed separately
Test: Half life in Swiss mouse at 20 mg/kg, po by LC/MS analysis
Type: ADME, organism-based
Parameters: dose 20 mg/kg, route oral
Conditions: in vivo

Structure (SMILES) | half-life
O=C([C@@H](c1ccc(Cl)cc1)c1cccnc1)N1CCN(c2ccc(C(F)(F)F)cc2)CC1 | 8.2 h
FC(F)(F)c1ccc(N(c2cccnc2)C2CCN(c3ccc(C(F)(F)F)cn3)CC2)cc1 | 12.5 h

Test system: not listed separately
Test: Volume of distribution at steady state in Swiss mouse at 2 mg/kg, iv and 20 mg/kg, po by LC/MS analysis
Type: ADME, organism-based
Conditions: in vivo, read-out: Vdss

Structure (SMILES) | Vd
O=C([C@@H](c1ccc(Cl)cc1)c1cccnc1)N1CCN(c2ccc(C(F)(F)F)cc2)CC1 | 4.2 L/kg
FC(F)(F)c1ccc(N(c2cccnc2)C2CCN(c3ccc(C(F)(F)F)cn3)CC2)cc1 | 4.4 L/kg

Test system: not listed separately
Test: Half life in Swiss mouse at 2 mg/kg, iv by LC/MS analysis
Type: ADME, organism-based
Parameters: dose 2 mg/kg, route intravenous
Conditions: in vivo

Structure (SMILES) | half-life
O=C([C@@H](c1ccc(Cl)cc1)c1cccnc1)N1CCN(c2ccc(C(F)(F)F)cc2)CC1 | 5.9 h
FC(F)(F)c1ccc(N(c2cccnc2)C2CCN(c3ccc(C(F)(F)F)cn3)CC2)cc1 | 8.6 h

Test system: not listed separately
Test: Plasma clearance in Swiss mouse at 2 mg/kg, iv and 20 mg/kg, po by LC/MS analysis
Type: ADME, organism-based
Conditions: not given

Structure (SMILES) | clearance
O=C([C@@H](c1ccc(Cl)cc1)c1cccnc1)N1CCN(c2ccc(C(F)(F)F)cc2)CC1 | 7.7 mL/min/kg
FC(F)(F)c1ccc(N(c2cccnc2)C2CCN(c3ccc(C(F)(F)F)cn3)CC2)cc1 | 8.1 mL/min/kg

Test system: Trypanosoma cruzi
Test: Antitrypanosomal activity against Trypanosoma cruzi Tulahuen 6 infected in Swiss mouse assessed as reduction in blood parasitemia at 20 mg/kg, po qd administered on day 8 post-infection for 10 days by microscopic analysis
Type: functional, organism-based
Parameters: dose 20 mg/kg
Conditions: not given
Outline: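 Infected Swiss mice dosed orally at 20 mg/kg once daily for up to 10 days starting day 8 pi; blood parasitemia followed by microscopy throughout dosing, scored as cleared or not during the dosing period.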

Structure (SMILES) | Activity
O=C(C(c1ccc(Cl)cc1)c1cccnc1)N1CCN(c2ccc(C(F)(F)F)cc2)CC1 (racemic) | Active
FC(F)(F)c1ccc(N(c2cccnc2)C2CCN(c3ccc(C(F)(F)F)cn3)CC2)cc1 | Active

Test system: not listed separately
Test: Kinetic aqueous solubility of the compound in phosphate buffer at pH 6.5 by nephelometric analysis
Conditions: not given

Structure (SMILES) | solubility kinetic
O=C(C(c1ccc(Cl)cc1)c1cccnc1)N1CCN(c2ccc(C(F)(F)F)cc2)CC1 (racemic) | 1.6 µg/mL (≈ 3.48 µM)
O=C([C@@H](c1ccc(Cl)cc1)c1cccnc1)N1CCN(c2ccc(C(F)(F)F)cc2)CC1 | 1.6 µg/mL (≈ 3.48 µM)
FC(F)(F)c1ccc(N(c2cccnc2)C2CCN(c3ccc(C(F)(F)F)cn3)CC2)cc1 | < 1.6 µg/mL

Test system: not listed separately
Test: Kinetic aqueous solubility of the compound in phosphate buffer at pH 2 by nephelometric analysis
Conditions: phosphate buffer

Structure (SMILES) | solubility kinetic
O=C(C(c1ccc(Cl)cc1)c1cccnc1)N1CCN(c2ccc(C(F)(F)F)cc2)CC1 (racemic) | > 100 µg/mL
O=C([C@@H](c1ccc(Cl)cc1)c1cccnc1)N1CCN(c2ccc(C(F)(F)F)cc2)CC1 | > 100 µg/mL
FC(F)(F)c1ccc(N(c2cccnc2)C2CCN(c3ccc(C(F)(F)F)cn3)CC2)cc1 | > 100 µg/mL

Test system: not listed separately
Test: Partition coefficient, log D of the compound at pH 7.4 by chromatographic method
Conditions: octanol/water

Structure (SMILES) | chromatographic logD
O=C(C(c1ccc(Cl)cc1)c1cccnc1)N1CCN(c2ccc(C(F)(F)F)cc2)CC1 (racemic) | 4.5
O=C([C@@H](c1ccc(Cl)cc1)c1cccnc1)N1CCN(c2ccc(C(F)(F)F)cc2)CC1 | 4.5
FC(F)(F)c1ccc(N(c2cccnc2)C2CCN(c3ccc(C(F)(F)F)cn3)CC2)cc1 | > 5.3

Molecular target: Cytochrome P450 3A4 (Homo sapiens, UniProt P08684)
Test: Inhibition of CYP3A4 in human liver microsomes assessed as 6beta-hydroxylation of testosterone
Conditions: not given

Cytochrome P450 3A4, sequence (P08684 whole entry): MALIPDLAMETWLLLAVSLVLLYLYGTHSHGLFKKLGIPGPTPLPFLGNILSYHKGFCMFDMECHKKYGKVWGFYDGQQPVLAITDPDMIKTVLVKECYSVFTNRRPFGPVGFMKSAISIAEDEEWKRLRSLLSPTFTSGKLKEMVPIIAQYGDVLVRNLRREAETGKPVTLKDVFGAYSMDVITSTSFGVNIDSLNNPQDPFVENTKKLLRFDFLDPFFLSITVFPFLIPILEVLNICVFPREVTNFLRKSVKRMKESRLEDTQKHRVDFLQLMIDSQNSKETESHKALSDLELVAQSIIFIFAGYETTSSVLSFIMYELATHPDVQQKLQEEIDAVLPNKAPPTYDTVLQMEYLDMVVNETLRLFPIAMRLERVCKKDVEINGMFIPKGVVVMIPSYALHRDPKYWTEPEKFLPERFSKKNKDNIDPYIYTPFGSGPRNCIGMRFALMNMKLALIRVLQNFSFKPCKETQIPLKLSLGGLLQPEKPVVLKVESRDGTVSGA

Structure (SMILES) | IC50
O=C(C(c1ccc(Cl)cc1)c1cccnc1)N1CCN(c2ccc(C(F)(F)F)cc2)CC1 (racemic) | 16 µM
O=C([C@@H](c1ccc(Cl)cc1)c1cccnc1)N1CCN(c2ccc(C(F)(F)F)cc2)CC1 | 15 µM

Test system: Trypanosoma cruzi
Test: Antitrypanosomal activity against Trypanosoma cruzi Tulahuen 6 amastigotes infected in rat L6 cells after 96 hrs by colorimetric method
Type: functional, organism-based
Conditions: Tulahuen 6, L6, 96 h

Structure (SMILES) | IC50
FC(F)(F)c1ccc(N(c2cccnc2)C2CCN(c3ccc(C(F)(F)F)cn3)CC2)cc1 | 0.017 µM

Test system: Trypanosoma cruzi
Test: Antitrypanosomal activity against Trypanosoma cruzi Tulahuen 6 infected in Swiss mouse assessed as mouse survival at 20 mg/kg, po qd administered on day 8 post-infection for 20 days followed by 10 days non-treatment measured on day 37 post-infection by microscopic analysis
Type: functional, organism-based
Parameters: dose 20 mg/kg
Conditions: not given
Outline: as §2

Structure (SMILES) | Activity
O=C(C(c1ccc(Cl)cc1)c1cccnc1)N1CCN(c2ccc(C(F)(F)F)cc2)CC1 (racemic) | Active
